# The source made the active and inactive calls.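 Rule for the calls, unless noted: active = GFP response above 150% of the DMSO level; inconclusive = fewer than 70 events counted for a yeast strain; inactive = the rest.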
# How the values were obtained:
# [1] = RPL19A-GFP modulators, yeast TOR pathway, confirmation, cell-based, S. cerevisiae, flow cytometry, cherry picks, mother/daughter gates (AID 2270;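 active = GFP response below 50% of the DMSO control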); settings: S. cerevisiae RPL19A-GFP strain, 3 h, at 10 µM, stronger effect = lower value, 100 = same GFP as DMSO wells
# [2] = LAP4-GFP expression modulators in yeast, confirmation, cell-based, cherry picks, flow cytometry, mother/daughter gates (AID 2271;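 active = GFP response above 150% of the DMSO control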;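 note: ratio of sample to DMSO plate mean so 100% equals DMSO level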); settings: S. cerevisiae LAP4-GFP strain, 3 h, at 10 µM, stronger effect = higher value, 100 means same as DMSO control
# Procedure, shortened: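 Test system: GFP-fusion yeast strain / Amount: 0.2 OD600 cells / Buffer or medium: SC medium / Dosing: 10 µM single dose / Incubation: compound exposure 3 h at 30 °C, end-over-end rotation / Detection: HT flow cytometry, GFP fluorescence channel / Evaluation: median GFP fluorescence as percent of plate-mean DMSO wells / Control set: DMSO-only negative wells, rapamycin 400 ng/mL positive wells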
# [3] = modulators of MEP2-GFP levels in yeast, confirmation, S. cerevisiae, flow cytometry GFP, cherry picks (AID 2272;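 active = GFP response above 150% of the DMSO control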;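 note: ratio of well signal to plate DMSO mean so 100% equals DMSO level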); settings: S. cerevisiae MEP2-GFP strain, 3 h, at 10 µM, stronger effect = higher value
# [4] = AGP1-GFP expression modulators, hit retest, confirmation, cell-based, flow cytometry, S. cerevisiae, cherry picks (AID 2273);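 note: median GFP channel fluorescence over the whole cell population gate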; settings: S. cerevisiae AGP1-GFP strain, 3 h, at 10 µM
# [5] = modulators of CIT2-GFP expression in yeast, confirmation, S. cerevisiae, GFP fusion, cherry picks, mother/daughter gates (AID 2274); settings: S. cerevisiae CIT2-GFP strain, flow cytometry, 3 h, at 10 µM, stronger effect = higher value
# [6] = measured here: daughter cell gate
# [7] = measured here: mother cell gate
# [8] = measured here: daughter cell gate response
# [9] = measured here: mother cell gate response
Structure (SMILES),GFP response vs DMSO [1],"GFP response vs DMSO [1, 6] [%]","GFP response vs DMSO [1, 7] [%]",GFP response relative to DMSO [2],"GFP response relative to DMSO [2, 8] [%]","GFP response relative to DMSO [2, 9] [%]",GFP response vs DMSO [3],"GFP response, % of DMSO [4]","GFP response, % of DMSO [5]","GFP response, % of DMSO [5, 6] [%]","GFP response, % of DMSO [5, 7] [%]"
O=C(O)c1ccc(Sc2ccccn2)c([N+](=O)[O-])c1,98% (inactive),99.1,98.2,96.7% (inactive),97.6,95.1,102% (inactive),97% (inactive),99.7% (inactive),101,98.5
COc1cccc(N=Cc2nc(-c3ccccc3)oc2OC(C)=O)c1,97.4% (inactive),96.1,98.7,108% (inactive),101,113,87.8% (inactive),87.5% (inactive),95.5% (inactive),95.4,95
COC(=O)c1ccc(/C=N/OCC(=O)NCCc2ccc(OC)c(OC)c2)cc1,99% (inactive),99,98.7,97.4% (inactive),102,97.2,102% (inactive),102% (inactive),107% (inactive),106,107
O=C(Nc1nc(-c2ccc(F)cc2)cs1)c1cnccn1,97.8% (inactive),98.3,98.1,101% (inactive),97.9,101,110% (inactive),96.2% (inactive),105% (inactive),98.3,104
CC(=O)Nc1ccc(-c2csc(NC(=O)c3ccc(C)o3)n2)cc1,98.4% (inactive),98.1,99.8,97.9% (inactive),99.2,98.3,100% (inactive),98.3% (inactive),105% (inactive),106,104
Cc1csc(Nc2ccccc2C(F)(F)F)n1,96.2% (inactive),94.2,95.9,105% (inactive),104,108,101% (inactive),94.3% (inactive),97.2% (inactive),97.6,94.9
CC(=O)N(C1=C(Cl)C(=O)c2ccccc2C1=O)C1CCCCC1,22.6% (active),92.8,23.1,72.2% (inactive),113,73.7,97.8% (inactive),34.1% (inactive),69.1% (inactive),93.2,54.7
O=[N+]([O-])c1ccc(Sc2ccccc2Cl)nc1,103% (inactive),104,103,91.9% (inactive),93.6,89.7,112% (inactive),106% (inactive),105% (inactive),106,103
C(=N\Nc1ccccn1)/c1c[nH]c2ccccc12,103% (inactive),102,104,97% (inactive),95.9,96.2,101% (inactive),104% (inactive),100% (inactive),99.2,98.1
Cc1cccn2c(=O)c(/C=C(\C#N)C(=O)NCc3ccccc3)c(N3CCC(C(N)=O)CC3)nc12,98.7% (inactive),99,97.5,101% (inactive),102,101,101% (inactive),104% (inactive),101% (inactive),103,103
COc1ccc(OC)c(C2C(C(=O)Nc3nc4ccccc4s3)=C(C)NC3=C2C(=O)CCC3)c1 (centres undefined),102% (inactive),78.4,78.4,102% (inactive),86.4,82.9,109% (inactive),103% (inactive),103% (inactive),85,83.7
COc1ccccc1N1C(=O)c2cccc3c(C(=O)O)ccc(c23)C1=O,98.8% (inactive),99.1,98.7,101% (inactive),101,98.3,105% (inactive),97.4% (inactive),99.7% (inactive),101,98.5
CCCc1[nH]nc2c1C(c1ccc(OCCN3CCOCC3)c(OC)c1)C(C#N)=C(N)O2 (centres undefined),96.6% (inactive),96.4,98.2,97.9% (inactive),99.2,96.1,102% (inactive),93.9% (inactive),101% (inactive),103,101
Cc1ccsc1C(=O)N(Cc1nnc(-c2ccccc2Cl)o1)C1CC1,95.8% (inactive),97.3,95.2,98.9% (inactive),96,100,103% (inactive),102% (inactive),100% (inactive),99.3,99.3
COc1ccc(N2C(=O)C(Cl)=C(N(CCO)Cc3ccccc3)C2=O)cc1,101% (inactive),99.1,102,98.2% (inactive),99.1,99.4,101% (inactive),102% (inactive),100% (inactive),101,99.3
CCOC(=O)c1c(C)[nH]c(C)c1C(=O)COC(=O)c1cc2ccccc2cc1O,96.2% (inactive),97.3,94.8,106% (inactive),104,109,103% (inactive),103% (inactive),98.4% (inactive),96.8,96.7
O=C(O)Cc1sc(Nc2ccc(F)cc2)nc1-c1cccs1,97.6% (inactive),99.4,97,129% (inactive),125,135,110% (inactive),108% (inactive),103% (inactive),103,103

Structure (SMILES),GFP response vs DMSO [1],"GFP response vs DMSO [1, 6] [%]","GFP response vs DMSO [1, 7] [%]",GFP response relative to DMSO [2],"GFP response relative to DMSO [2, 8] [%]","GFP response relative to DMSO [2, 9] [%]",GFP response vs DMSO [3],"GFP response, % of DMSO [4]","GFP response, % of DMSO [5]","GFP response, % of DMSO [5, 6] [%]","GFP response, % of DMSO [5, 7] [%]"
N#C/C(=C\c1c(N2CCCCC2)nc2ccccn2c1=O)C(=O)NCc1ccco1,98.7% (inactive),98.8,99.5,97.7% (inactive),97.9,96.5,97.5% (inactive),99.7% (inactive),99.3% (inactive),100,96.8
CCN1C(=O)/C(=C\C(=O)c2cccs2)c2cc(Br)ccc21,97.6% (inactive),96.7,97.2,144% (inactive),128,140,104% (inactive),94.5% (inactive),99.3% (inactive),104,92.1
Cc1ccc(S(=O)(=O)c2ncccc2[N+](=O)[O-])cc1,92.2% (inactive),93.2,89.1,129% (inactive),123,131,105% (inactive),109% (inactive),94.4% (inactive),97.4,91.9
CCOc1ccccc1NC1=C(Cl)C(=O)N(Cc2ccccc2)C1=O,103% (inactive),102,104,96.2% (inactive),97.2,97.2,104% (inactive),98.5% (inactive),99.1% (inactive),99.7,98.7
COc1ccc(CCN2C(=O)c3cccc4cccc(c34)C2=O)cc1OC,104% (inactive),100,104,95.7% (inactive),99.1,97.3,101% (inactive),105% (inactive),100% (inactive),101,96.8
O=C(c1cc(-c2cccc(Cl)c2)on1)N1CCc2ccccc2C1,99.2% (inactive),100,99.5,95.7% (inactive),95.9,95.2,99% (inactive),104% (inactive),97.3% (inactive),97.4,96.8
O=C(O)CSc1nnc(-c2ccncc2)n1CCc1ccccc1,98.2% (inactive),98.4,100,102% (inactive),98.7,103,100% (inactive),98.3% (inactive),91.3% (inactive),91.5,90.2
CCOC(=O)CSC1=NC(=O)/C(=C\c2ccc(Cl)cc2)S1,96.5% (inactive),87.9,94.6,197% (active),150,186,103% (inactive),116% (inactive),88.9% (inactive),81.6,88.2
CCOC(=O)C1=C(Cc2ccc(F)cc2)C(=O)c2ccccc2C1=O,97.8% (inactive),99.6,95.8,101% (inactive),97.9,104,106% (inactive),92.5% (inactive),95% (inactive),96.4,92.1
NC(=O)CSCc1c(Cl)cccc1Cl,101% (inactive),100,101,105% (inactive),103,108,109% (inactive),97.2% (inactive),93.9% (inactive),94.8,92.3
O=C(O)CCc1ccc(-c2ccccc2)o1,94.4% (inactive),92.6,96.4,139% (inactive),138,138,96.2% (inactive),93.1% (inactive),94% (inactive),95.4,92.6
O=C(OCCOc1ccccc1)c1n[nH]c2ccccc12,96.4% (inactive),95.7,97.2,103% (inactive),97.9,101,97.5% (inactive),102% (inactive),102% (inactive),104,100
Cc1ccc(NC(=S)c2nc3ccccc3[nH]2)cc1,101% (inactive),99.6,99.3,125% (inactive),120,128,109% (inactive),88.3% (inactive),102% (inactive),103,99.3
O=[N+]([O-])/C=C/c1c(OCc2ccccc2)ccc2ccccc12,102% (inactive),104,101,112% (inactive),106,118,98.8% (inactive),102% (inactive),99.7% (inactive),103,94.7
COc1cccc2c1Oc1ncccc1N(C(=O)CCC(=O)NCc1ccccc1F)C2,100% (inactive),101,101,142% (inactive),147,139,135% (inactive),105% (inactive),148% (inactive),150,147
COC(=O)c1ccc(N2C(=O)CC(SCCN)C2=O)cc1 (centres undefined),98.7% (inactive),100,98.4,98.9% (inactive),102,100,101% (inactive),103% (inactive),100% (inactive),103,99.3
CCn1c(=O)c(C(=O)Nc2nc3ccccc3[nH]2)c(O)c2ccccc21,82.3% (inactive),87.3,67,169% (active),109,185,159% (inactive),96.2% (inactive),128% (inactive),99.1,109
